Screens deposited in PubChem by several laboratories.
CSN inh: CSN deneddylation inhibition. AID 651999. inhibition, % at 12.5 µM. Purified CSN, SCF-Nedd8-OG deneddylation, fluorescence polarization. Q92905. 0.38% of 360,000 active;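 active = pattern-corrected inhibition above about 35%, with an unprinted fluorescence ratio check between 0.5 and 1.5, limit read from the data, passing the limit was not always enough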
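Assay system: Purified human Csn5 enzyme expressed in HEK293T cells | Amount: Enzyme 0.24 nM | Measured by: Fluorescence polarization readout | Medium: Tris/NaCl/DTT buffer, pH 7.5 | Compound dosing: One concentration, 12.5 µM, 0.25% DMSO | Times: 90 min incubation of compound, enzyme and substrate at room temperature | Control set: no-enzyme wells high, enzyme-with-substrate wells low | Read-out: % inhibition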
Rpn11 inh: Rpn11 (human) deubiquitinase inhibition | 0.59% of 360,000 active | inhibition, % at 20 µM | human 26S proteasome, Ub4-pepOG fluorescence polarization; 20S core pre-blocked with epoxomicin;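 active = inhibition at 20 µM, scaled to each plate's controls, above about 33%, limit read from the data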
TPT1 inh: blocks Candida albicans tRNA 2'-phosphotransferase; inhibition, % at 5 µM; 0.81% of 300,000 active; recombinant caTPT1, FP RNA substrate dephosphorylation;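 active = inhibition above the mean of all tested compounds plus 3 SD, set per screening campaign, cut at about 24% in these data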
ATG4B inh: blocks human ATG4B protease cleavage of LC3 substrate; AID 504462; inhibition, % at 8.33 µM; ATG4B cleavage of LC3-PLA2, NBD-HPC fluorescence, 1 h; 0.51% of 340,000 active; in the data active = inhibition above about 40%
SENP1 inh: SENP1 (human) catalytic domain inhibition. 0.21% of 360,000 active. recombinant SENP1 catalytic domain, CyPet-SUMO1-YPet FRET cleavage. inhibition, % at 10 µM. Q9P0U3;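 active = inhibition at least 30% at 10 µM, raw YFP signal under a set limit, fluorescence ratio 0.5 to 1.5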
Target sequence (Q9P0U3 419-644 limits assumed): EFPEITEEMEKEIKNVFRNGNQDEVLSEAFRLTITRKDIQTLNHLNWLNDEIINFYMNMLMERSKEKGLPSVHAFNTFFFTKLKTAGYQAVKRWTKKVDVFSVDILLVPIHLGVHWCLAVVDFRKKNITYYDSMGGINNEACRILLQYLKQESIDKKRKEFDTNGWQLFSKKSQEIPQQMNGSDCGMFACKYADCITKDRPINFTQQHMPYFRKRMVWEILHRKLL
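Test system: recombinant human SENP1 catalytic domain, His6-tagged / Medium: pH 8 Tris buffer with EDTA, NaCl, BME, BSA, NP40, catalase / Also added: SUMO1 FRET substrate flanked by Cypet and Ypet, 25 nM / Times: 50 min reaction at room temperature / Signal: FRET, CFP and YFP emission / Control set: no-enzyme low control and enzyme-plus-DMSO high control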
HNF4A DNA FP: change in binding of human HNF4 alpha to DNA | P41235 | HNF4a-FITC DNA binding, fluorescence polarization, 1 h | activity change, % at 10 µM | 0.3% of 360,000 active; in the data active = activity change above about 30%, passing the limit was not always enough
PLA2 ctr: counter-screen for ATG4B inhibitors: human phospholipase A2; shares compounds with ATG4B inh; purified PLA2, NBD-C6-HPC fluorescence, 45 min; inhibition, % at 8.33 µM; 66% of 1,600 active; AID 588402; in the data active = inhibition above about 50%
Target sequence (P04054 whole entry, looked up): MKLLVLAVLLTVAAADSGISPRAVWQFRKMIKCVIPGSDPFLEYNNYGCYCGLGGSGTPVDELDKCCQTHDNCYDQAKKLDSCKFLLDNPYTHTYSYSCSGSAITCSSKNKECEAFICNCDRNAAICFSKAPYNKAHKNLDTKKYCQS
A number is an active result; – = inactive; · = no result given. The list is not random: actives were taken first. Their share in the collection is about 2%.

SMILES	CSN inh	Rpn11 inh	TPT1 inh	ATG4B inh	SENP1 inh	HNF4A DNA FP	PLA2 ctr
Cc1cccc(C)c1NC(=O)CN(C)C(=O)CCc1nc2sc3c(c2c(=O)[nH]1)CCCC3	–	–	·	–	–	–	·
O=S(=O)(Nc1cccc(S(=O)(=O)N2CCOCC2)c1)c1cccs1	–	–	–	–	–	–	·
O=C(NCC1CC1)c1cccc2c1C(=O)c1ccc(N3CCCC3)cc1S2(=O)=O	–	·	·	–	–	–	·
COc1cccc(C2c3[nH]c4ccccc4c3CCN2Cc2cccn2-c2ncccn2)c1 (stereo not given)	–	–	–	–	–	–	·
O=C(c1ccc2c(=O)n(C3CCCC3)c(=S)[nH]c2c1)N1CCCCCC1	–	–	–	61.8	–	–	65.1
O=C(Nc1ccc(Nc2ccncc2)cc1)c1ccc([N+](=O)[O-])cc1	–	–	–	–	–	–	·
O=C(c1cc(-c2ccccc2O)on1)N1CCc2ccccc2C1	–	–	–	–	–	–	·
Cc1sc2nc(SCc3nnc(-c4cccs4)o3)n(C3CCCC3)c(=O)c2c1C	–	–	–	44.2	–	–	65.6
CC1(C(=O)NS(=O)(=O)c2cccc(C#N)c2)CCN1C(=O)C1(c2ccc(Cl)cc2)CCC1 (stereo not given)	–	–	·	·	–	–	·
Nc1nonc1C(=O)NCCN=Cc1cc(Cc2ccccc2)cc(Br)c1O	–	–	–	85.6	–	–	71.6
CN1CCc2c(sc(NC(=O)Cc3ccc(F)cc3)c2C(N)=O)C1	–	–	–	–	–	–	·
CC(C)(C)C(=O)c1sc2nc(-c3cccs3)cc(C(F)(F)F)c2c1N	–	·	–	–	–	–	·
CCCCCCCCCCCCN1[C@@H](CC(=O)O)c2cc(C(F)(F)F)ccc2S1(=O)=O	–	–	–	59	–	–	72
Cc1ccccc1S(=O)(=O)NC(=O)C1(C)CCN1C(=O)C1CCCCC1 (stereo not given)	–	–	·	·	–	–	·
CCOC(=O)c1c(C)nc2c(c1-c1ccccc1)C(=O)c1ccccc1-2	–	–	–	79	–	–	71
COc1ccc(-c2ccc3c(c2)S(=O)(=O)c2cccc(C(=O)NCc4cccc(OC(F)(F)F)c4)c2C3=O)cc1OC	–	–	·	70	–	–	70
O=C(O)CC/C(=C\c1ccc(N2CCCC2)c([N+](=O)[O-])c1)c1nc2ccccc2s1	–	–	–	83	–	–	83
O=C(O)c1ccc(/C=C2\CCCc3c2nc2ccccc2c3C(=O)O)cc1	–	–	–	–	–	–	·
CCc1ccc2c(c1)C(c1ccncc1)=NNC(c1ccccc1)=N2	–	–	–	48	–	–	59
Cc1c(Cl)c([N+](=O)[O-])nn1CCCC(=O)Nc1cccc(Cl)c1	–	–	–	75	–	–	78
CCc1c(C)sc(NC(=O)c2cccs2)c1C(=O)OC(C)C	–	–	–	–	–	–	·
CCC(CO)n1c(SCc2cc([N+](=O)[O-])cc3c2OCOC3)nc2ccccc2c1=O (stereo not given)	–	–	–	43	–	–	55
